Active and inactive are the calls of the source. No cut-off for these calls is given here.
Key:
[1] = system: Epidermal growth factor receptor (Homo sapiens), P00533 [G719A,T790M]; assay: Induction of EGFR G719A/T790M mutant degradation in human CL97 cells assessed as reduction in Akt phosphorylation at 0.4 to 0.8 uM incubated for 48 hrs by Western blot analysis; assay type: cell-based
How it was run: (§1)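 After 48 h treatment, cells were scraped and lysed in 1% SDS, 50 mM Tris-HCl pH 8.0, 10 mM EDTA with protease and phosphatase inhibitors. Lysates sonicated, protein measured by BCA, equal amounts run on SDS-PAGE and blotted to nitrocellulose. Primary antibodies (EGFR, c-Met, S473-Akt, Akt, GAPDH) used at 1:1000 overnight at 4 °C, HRP secondaries at 1:5000, ECL detection.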

[2] = system: Epidermal growth factor receptor (Homo sapiens), P00533 [L858R,T790M]; assay: Induction of EGFR L858R/T790M double mutant degradation in human NCI-H1975 cells assessed as reduction in Akt phosphorylation at 0.2 to 0.6 uM incubated for 48 hrs by Western blot analysis; assay type: cell-based; how it was run: as §1
[3] = system: Epidermal growth factor receptor (Homo sapiens), P00533 [UNDEFINED MUTATION]; assay: Induction of EGFR E746-A750 deletion mutant degradation in human PC9 cells assessed as reduction in Akt phosphorylation at 0.4 to 0.8 uM incubated for 48 hrs by Western blot analysis; assay type: cell-based; conditions: 0.2 to 0.6 uM, in the assay text read “0.2 to 0.6 uM” for “0.4 to 0.8 uM”; how it was run: as §1
CL97 = assay: Antiproliferative activity against human CL97 cells harbouring EGFR G719A/T790M mutant assessed as reduction in cell viability incubated for 72 hrs by MTT assay; assay type: functional, cell-based; conditions: CL97, 72 h

Activity [1]: Active
Activity [2]: Active
Activity [3]: Active
Structure (SMILES): O=C(Nc1cccc(-c2nc(-c3ccc(NC(=O)c4cccnc4)cc3Cl)no2)c1)Nc1ccc(NC(=O)C2CC2)c(C(F)(F)F)c1
IC50 (CL97): 500 nM
